The test system of data set [1] is phosphorylation of AKT (Thr308, Ser473) in U87MG cells. Kind of data set: Electrochemiluminescent immunoassay. Format: cell-based, human. The note with it: 2 or 8 h. An outline of the steps: (§1)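 U87MG cells were seeded at 8 × 10^4 cells/mL and treated 48 h later for 2 or 8 h with 5 to 500 nmol/L inhibitor. Cells were lysed and freeze-thawed once at -80°C, and lysate went directly onto Meso Scale multiplex phospho/total plates with overnight sample incubation before secondary antibody. One well from each of three independent plates was read. IC50 is given as mean ±SD.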

The subject of data set [2] is phosphorylation of GSK3β Ser9 in U87MG cells. Kind of data set: Electrochemiluminescent immunoassay. Format: cell-based, human. In short, it runs like this: as §1
Data set [3] concerns phosphorylation of p70S6K Thr421/Ser424 in U87MG cells. Kind of data set: Electrochemiluminescent immunoassay. Format: cell-based, human. Conditions: at 2 hours and, more potently, at 8 hours. An outline of the steps:
as §1

Data set [4] relates to phosphorylation of S6 ribosomal protein Ser235/Ser236 in U87MG cells. Kind of data set: Electrochemiluminescent immunoassay. Conditions: at 2 hours and, more potently, at 8 hours. Format: cell-based, human. In short, it runs like this: as §1
Data set [5] deals with p110γ (Homo sapiens, UniProt P48736). In words: Phosphatidylinositide 3-kinase scintillation proximity assay, p110γ. Format: biochemical. Conditions: read-out: IC50 against p110γ; 1 μmol/L ATP. A general note: Scintillation proximity formats need no separation of bound from free tracer.
Data set [6] relates to panel of human cancer cell lines and human umbilical vein endothelial cells. In words: Antiproliferative GI50 assay, cell line panel. Format: cell-based. Conditions: 96 hours continuous exposure. In short, it runs like this:
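Tumor lines were grown in DMEM with 2 mmol/L glutamine, antibiotics and 10% FBS at 37°C in 5% CO2, and read by Alamar Blue or sulforhodamine B. Pooled HUVEC were used at passages 3 to 8 and read by an alkaline phosphatase assay. Exposure was continuous for 96 h. GI50 is the mean of three independent determinations.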

Data set [7] can be described thus: Pharmacokinetics of PI-540 and PI-620 in BALB/c mice. The data set is classed as in vivo. The note with it: for volume of distribution: female BALB/c mice, 10 mg/kg i.v.; for plasma clearance / oral bioavailability / terminal half-life in plasma / terminal half-life in tissues / spleen to plasma ratio: mice; for plasma clearance / terminal half-life in plasma / terminal half-life in tissues / spleen to plasma ratio: 10 mg/kg; for oral bioavailability: 10 mg/kg i.v. and p.o.; for terminal half-life in plasma / terminal half-life in tissues: after i.v. administration; for spleen to plasma ratio: following i.v. dosing.

The subject of data set [8] is U87MG human glioblastoma xenografts. Kind of data set: U87MG glioblastoma xenograft efficacy study. The data set is classed as in vivo, athymic mice. Conditions: for T/C (final tumor weights) / tumor growth inhibition: U87MG xenografts; for tolerability of doses: i.p. dosing for 14 days.
Data set [9] deals with AKT phosphorylation (Ser473, Thr308) in U87MG tumor xenografts. In words: Pharmacodynamic AKT phosphorylation in U87MG xenografts. The data set is classed as in vivo, athymic mice.
Data set [10] deals with phosphorylation of GSK3β in U87MG tumor xenografts. In words: Pharmacodynamic GSK3β phosphorylation in U87MG xenografts. Format: in vivo, athymic mice. The note with it: 50 mg/kg b.i.d or 100 mg/kg u.i.d i.p. for 4 days.
Data set [11] relates to LoVo cells. Kind of data set: Antiproliferative GI50 assay, LoVo. The data set is classed as cell-based. Conditions: Homo sapiens, 96 h, read-out: antiproliferative GI50. In short, it runs like this:
(§2)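 Cells grown in DMEM with 2 mmol/L glutamine, penicillin/streptomycin and 10% FBS at 37°C in 5% CO2, and mycoplasma-negative by PCR. Continuous 96 h exposure to test compound. Proliferation was read by Alamar Blue or sulforhodamine B, and GI50 was taken as the concentration giving 50% inhibition of proliferation.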

Data set [12] deals with SNUC2B cells. Kind of data set: Antiproliferative GI50 assay, SNUC2B. The note with it: Homo sapiens, SNU-C2B, 96 h, read-out: antiproliferative GI50. Format: cell-based. An outline of the steps:
as §2

Data set [13] relates to forkhead transcription factor translocation. The note with it: read-out: 50% inhibition of forkhead transcription factor translocation; previously reported; cited from earlier work.
Data set [14] deals with U87MG human glioblastoma xenografts. Conditions: PTEN-null U87MG glioblastoma xenografts; cited from earlier work.
In data set [15] the test system is AKT phosphorylation (Ser473, Thr308) in U87MG tumor xenografts. Conditions: for a short time; cited from earlier work.
The test system of data set [16] is HCT116 cells. In words: Antiproliferative GI50 assay, HCT116. Format: cell-based. Conditions: Homo sapiens, HCT-116, 96 h, read-out: antiproliferative GI50. In short, it runs like this: as §2
For data set [17], the system named is IGROV-1 human ovarian cancer xenografts. Kind of data set: IGROV-1 ovarian cancer xenograft efficacy study. Format: in vivo, athymic mice. The note with it: IGROV-1 xenografts.
Data set [18] concerns poly(ADP-ribose) polymerase cleavage in U87MG xenografts. Kind of data set: PARP cleavage in U87MG xenografts. Format: in vivo, athymic mice. The note with it: 4 hours after oral dosing with 25 to 150 mg/kg.
For data set [19] the following is noted: mice, 10 mg/kg; cited from earlier work.
[20] abbreviates: 25 mg/kg b.i.d i.p. for 14 days, 25 mg/kg.
Setting [21] is: 50 mg/kg u.i.d i.p. for 14 days.
Where [22] appears, read: 50 mg/kg b.i.d. i.p. for 14 days, 50 mg/kg.
Where [23] appears, read: 50 mg/kg b.i.d or 100 mg/kg u.i.d i.p. for 4 days, at 1 hour.
[24] abbreviates: 25 mg/kg daily p.o. for 19 days.
Setting [25] is: 25 mg/kg oral daily for 13 days.

Several values for one entry are separate records, joined by “and”; a condition that tells them apart may be missing. Equal values may be shown once. Read-outs that look alike come from different tables or passages of the source.

p110γ, sequence (P48736 whole entry, species assumed): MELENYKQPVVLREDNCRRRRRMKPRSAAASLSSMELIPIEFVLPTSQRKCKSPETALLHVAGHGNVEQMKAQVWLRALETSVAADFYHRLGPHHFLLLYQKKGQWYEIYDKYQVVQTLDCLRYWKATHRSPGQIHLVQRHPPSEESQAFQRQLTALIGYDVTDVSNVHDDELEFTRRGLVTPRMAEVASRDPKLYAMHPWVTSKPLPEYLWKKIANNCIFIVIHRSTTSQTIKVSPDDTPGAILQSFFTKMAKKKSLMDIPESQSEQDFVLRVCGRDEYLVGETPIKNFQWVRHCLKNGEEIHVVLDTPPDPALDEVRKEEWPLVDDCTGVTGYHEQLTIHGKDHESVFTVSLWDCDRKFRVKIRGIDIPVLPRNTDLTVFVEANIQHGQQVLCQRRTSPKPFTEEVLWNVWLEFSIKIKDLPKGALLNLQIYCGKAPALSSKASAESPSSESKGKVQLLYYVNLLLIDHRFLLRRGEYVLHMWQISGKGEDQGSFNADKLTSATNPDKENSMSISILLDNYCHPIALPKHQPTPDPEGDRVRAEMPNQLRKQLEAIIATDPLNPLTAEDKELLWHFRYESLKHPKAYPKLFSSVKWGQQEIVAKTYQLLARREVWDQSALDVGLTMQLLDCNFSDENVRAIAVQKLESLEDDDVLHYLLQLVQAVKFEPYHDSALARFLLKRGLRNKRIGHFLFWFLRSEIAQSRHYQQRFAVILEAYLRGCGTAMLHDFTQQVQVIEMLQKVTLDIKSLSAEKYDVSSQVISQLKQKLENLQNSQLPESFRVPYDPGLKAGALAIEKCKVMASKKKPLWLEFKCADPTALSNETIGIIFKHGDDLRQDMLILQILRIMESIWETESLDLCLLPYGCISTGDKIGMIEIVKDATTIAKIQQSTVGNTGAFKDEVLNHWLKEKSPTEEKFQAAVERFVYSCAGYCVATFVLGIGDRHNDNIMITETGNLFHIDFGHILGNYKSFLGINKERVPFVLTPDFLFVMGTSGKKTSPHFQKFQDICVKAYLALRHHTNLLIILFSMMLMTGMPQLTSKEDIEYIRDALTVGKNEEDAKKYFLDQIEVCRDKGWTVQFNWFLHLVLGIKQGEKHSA

With `CO[C@H]1C[C@@H]2CC[C@@H](C)[C@@](O)(O2)C(=O)C(=O)N2CCCC[C@H]2C(=O)O[C@H]([C@H](C)C[C@@H]2CC[C@@H](O)[C@H](OC)C2)CC(=O)[C@H](C)/C=C(\C)[C@@H](O)[C@@H](OC)C(=O)[C@H](C)C[C@H](C)/C=C/C=C/C=C/1C` [Rapamycin], in data set [1], the “effect on phosphorylation of AKT” value is listed as “did not affect”. Moreover, the “effect on phosphorylation of GSK3β” value in [2] (2 or 8 h) was “did not affect”. For the same compound, the “effect on phosphorylation of p70S6K” value in data set [3] is “inhibited”. The “effect on phosphorylation of S6 ribosomal protein” value in data set [4] was “inhibited”.

Regarding `OCCN1CCN(Cc2cc3nc(-c4cccc(O)c4)nc(N4CCOCC4)c3s2)CC1` [PI-620], the IC50 in [5] is more than 300 nM. The “growth inhibition potency in each cell line of the panel” value in [6] was “submicromolar”. Further, in [7], the volume of distribution worked out at 206 mL, the plasma clearance result is reported as “high”, the oral bioavailability was less than 10% and the “terminal half-life in plasma” value was 0.9 h. In [7], the “terminal half-life in tissues” value was 4.3 h and the “spleen to plasma ratio” value was determined as 13.9. In data set [8] (setting [20]), the “T/C (final tumor weights)” value was 27% and 26.7%; the tumor growth inhibition is 73% and 73.3%. Moreover, in data set [8] (setting [21]), the “T/C (final tumor weights)” value is on record as 44.8% and the tumor growth inhibition came out at 55.2%. In addition, the tolerability of doses result in data set [8] (athymic mice) is recorded as “very well tolerated”.

Regarding `CN1CCN(Cc2cc3nc(-c4cccc(O)c4)nc(N4CCOCC4)c3s2)CC1` [PI-540], the IC50 in data set [5] was more than 300 nM. For the same compound, in [2], the “fold less potent in inhibiting phosphorylation of GSK3β Ser9 compared with phosphorylation of AKT” value is listed as 10 fold. Moreover, the “growth inhibition potency in each cell line of the panel” value in [6] is given as “submicromolar”. In data set [7], the volume of distribution is on record as 300 mL, the plasma clearance entry was “high”, the oral bioavailability is on record as less than 10% and the “terminal half-life in plasma” value was found to be 0.24 h. In data set [7], the “terminal half-life in tissues” value amounted to 7.6 h and the “spleen to plasma ratio” value turned out to be 31. In addition, in data set [8] (setting [22]), the “T/C (final tumor weights)” value is 34% and 33.9%; the tumor growth inhibition is 66% and 66.1%. For the same compound, in data set [8] (athymic mice), the tolerability of doses entry is given as “very well tolerated”. Besides, in [9] (setting [23]), the “inhibition of phosphorylation on AKT Ser473 in tumor” value is more than 50% and the “inhibition of phosphorylation on AKT Thr308 in tumor” value is more than 50%. Besides, the “inhibition of phosphorylation of GSK3β in tumor” value in data set [10] was “no detectable inhibition”.

As to `Oc1cccc(-c2nc(N3CCOCC3)c3oc4ncccc4c3n2)c1` [PI-103], the concentration for 50% growth inhibition (GI50) (in general, the concentration at which growth is held to half of that of the control) came to 22 nM in data set [11] and 827 nM in [12]. The IC50 in data set [13] is 30 nM. The “growth inhibition in xenografts” value in data set [14] was more than 50%. The “inhibition of phosphorylation of AKT Ser473 in tumor” value in data set [15] is not above 50%.

For the compound `CS(=O)(=O)N1CCN(Cc2cc3nc(-c4cccc5[nH]ncc45)nc(N4CCOCC4)c3s2)CC1` [GDC-0941, 2-(1H-Indazol-4)-6-(4-methanesulfonyl-piperazin-1-ylmethyl)-4-morpholin-4-yl-thieno[3,2-d]pyrimidine], the GI50 is 180 nM in [11], 1630 nM in [12] and 905 nM in data set [16]. Also, the “T/C (final tumor weights)” value is on record as 23.4% in data set [8] (setting [24]) and 2.3% in [8] (150 mg/kg daily p.o. for 19 days). Moreover, the tumor growth inhibition in [8] (setting [24]) is 76.6%; in data set [8] (150 mg/kg daily p.o. for 19 days, 150 mg/kg), 98% and 97.7%; in [17] (setting [25]), 49.5%; in data set [17] (150 mg/kg oral daily for 13 days, 150 mg/kg), 80% and 80.3%. The tolerability of therapy entry in data set [8] (athymic mice, 25 to 150 mg/kg daily p.o. for 19 days, all groups gained weight at similar rates to controls) is “well tolerated”. Also, the T/C (usually the result in the treated group divided by that in the control group, in per cent) in data set [17] (setting [25]) was determined as 50.5%; in data set [17] (150 mg/kg oral daily for 13 days), 19.7%. For the same compound, in [9] (150 mg/kg daily p.o. for 19 days, 4 hours after the last dose), the “levels of activated AKT Ser473 in tumor” value is reported as “undetectable”. The “duration of maintained inhibition of AKT Ser473 phosphorylation in tumor” value in [9] (oral dosing) was more than 8 h. For the same compound, the “poly(ADP-ribose) polymerase cleavage in tumor samples” value in [18] was “clear increase”. In [19], the oral bioavailability is 78%.

These data come from article PMC2718129 (Molecular cancer therapeutics, 2009).
